Measured values: ChEMBL document CHEMBL4411267, “Phloroglucinols from the Roots of Garcinia dauphinensis and Their Antiproliferative and Antiplasmodial Activities” (J Nat Prod, 2019)
pIC50: −log10 of the molar value.

Assays:
A2780 = assay: Antiproliferative activity against human A2780 cells assessed as reduction in cell viability incubated for 48 hrs by Alamar blue assay; format: functional, cell-based; conditions: A2780, 48 h
Plasmodium falciparum = assay: Antiplasmodial activity against Plasmodium falciparum Dd2 assessed as reduction in parasite viability incubated for 72 hrs by SYBR Green I dye based assay; format: functional, organism-based; conditions: Dd2, 72 h
Procedure, shortened: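 Ring-stage parasite cultures at 1% parasitemia and 1% hematocrit, exposed to samples for 72 h at 37 °C under 5% CO2/5% O2/90% N2. Viability read by DNA quantitation with SYBR Green I in lysis buffer (0.33 μL dye per mL, 25 μL added). IC50 by nonlinear regression curve fitting; mean ± SD of three independent experiments.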

[1] = Selectivity index, ratio of IC50 for antiproliferative activity against human A2780 cells to IC50 for antiplasmodial activity against Plasmodium falciparum Dd2; format: functional

pIC50 (A2780) | Compound | pIC50 (Plasmodium falciparum) | Ratio IC50 [1]
4.91 | CCC(C)C(=O)c1c(O)cc(O)c(C/C=C(\C)CCC=C(C)C)c1O (stereo not drawn) | – | –
5.15 | C=C(C)CCC(Cc1c(O)cc(O)c(C(=O)[C@@H](C)CC)c1O)/C(C)=C/CC=C(C)C (stereo partly drawn) | 4.92 | –
4.82 | C=C1[C@@H](Cc2c(O)cc(O)c(C(=O)[C@@H](C)CC)c2O)CCC(C)(C)[C@@H]1CC=C(C)C | 6.10 | 20
– | CC[C@H](C)C(=O)c1c(O)cc(O)c(CC(CCC(C)(C)O)/C(C)=C/CC=C(C)C)c1O (stereo partly drawn) | 5.08 | –
5.19 | CC[C@H](C)C(=O)c1c(O)cc(O)c(CCC(C)(O)CCC=C(C)C)c1O (stereo partly drawn) | 5.27 | –
5.35 | CC[C@H](C)C(=O)c1c(O)cc(O)c(CC2=C(C)[C@@H](CC=C(C)C)C(C)(C)CC2)c1O | 5.33 | –
4.79 | CC(C)=CCC/C(C)=C/Cc1c(O)cc(O)c(C(=O)C(C)C)c1O | 4.90 | –
– | CC[C@H](C)C(=O)c1c(O)cc2c(c1O)C[C@@H]1C(C)(C)CCC[C@@]1(C)O2 (relative stereo) | 4.85 | –
– | C[C@@H]1CC[C@H]2[C@@H](C)C(=O)O[C@@H]3O[C@@]4(C)CC[C@@H]1[C@]32OO4 [ARTEMISININ] | 8.07 | –
4.71 | CC(C)=CCC/C(C)=C/CC/C(C)=C/CC[C@]1(C)CCc2cc(O)cc(C)c2O1 [DELTA-TOCOTRIENOL] | 5.28 | –
5.00 | CCC(C)C(=O)c1c(O)cc(O)c2c1O[C@](C)(CCC=C(C)C)[C@@H](O)C2 (stereo partly drawn) [EMPETRIKARINOL B] | – | –
